{"data": "Published values collected from several papers", "target": "Dual specificity tyrosine-phosphorylation-regulated kinase 2 (DYRK2, Homo sapiens, UniProt Q92630)", "One construct used (Q92630 1-601)": "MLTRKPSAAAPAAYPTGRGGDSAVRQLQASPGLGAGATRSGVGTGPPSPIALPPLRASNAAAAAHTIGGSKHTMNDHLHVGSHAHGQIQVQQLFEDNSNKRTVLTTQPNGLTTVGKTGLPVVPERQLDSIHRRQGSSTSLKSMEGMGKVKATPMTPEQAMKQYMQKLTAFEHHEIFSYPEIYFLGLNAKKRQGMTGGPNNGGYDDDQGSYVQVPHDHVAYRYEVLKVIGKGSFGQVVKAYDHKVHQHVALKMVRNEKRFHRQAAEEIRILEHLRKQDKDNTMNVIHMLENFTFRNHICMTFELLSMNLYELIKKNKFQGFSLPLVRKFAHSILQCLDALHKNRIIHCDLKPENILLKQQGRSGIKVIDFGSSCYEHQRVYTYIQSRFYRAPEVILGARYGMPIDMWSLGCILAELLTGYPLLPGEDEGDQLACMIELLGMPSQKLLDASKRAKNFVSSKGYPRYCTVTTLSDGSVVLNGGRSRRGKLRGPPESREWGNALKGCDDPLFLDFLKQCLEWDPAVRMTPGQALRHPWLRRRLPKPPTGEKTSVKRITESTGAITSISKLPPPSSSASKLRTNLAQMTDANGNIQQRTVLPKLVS", "note": "Protocols differ between the studies behind these lines."}
{"SMILES": "CN1CC(Oc2cnc(C#N)cc2-c2ccn3nc(NC(=O)C4CC4)cc3c2)C1", "effect on": "enzyme activity", "mode": "inhibitor", "concentration": "1 µM", "quantity": "inhibition", "result": "3%"}
{"SMILES": "O=C(Nc1cccnn1)N1CC(C/C=C/c2cncc(Oc3ccc(C(F)(F)F)cn3)n2)C1", "effect on": "cell-free assay", "method": "competition with immobilised ligand", "concentration": "1 µM", "quantity": "remaining binding", "result": "81%"}
{"SMILES": "Cc1cc(NC(=O)c2cccc3cc(-c4cccc5[nH]nc(N)c45)ccc23)ccc1F", "effect on": "enzyme activity", "mode": "inhibitor", "concentration": "0.1 µM", "quantity": "activity vs control", "result": "98%"}
{"SMILES": "Cn1cncc1C1=CN(c2ncnc3[nH]cnc23)CCS1", "effect on": "enzyme activity", "mode": "inhibitor", "method": "radiometric", "concentration": "50 nM", "quantity": "inhibition", "result": "20.6%"}
{"SMILES": "O=C(N1CCS(=O)(=O)CC1)N1C[C@H](c2ccc(OC(F)(F)F)cc2)C[C@H](c2nc(C3CC3)no2)C1", "effect on": "cell-free assay", "method": "competition with immobilised ligand", "concentration": "1 µM", "quantity": "remaining binding", "result": "100%"}
{"SMILES": "O=C(O)c1ccc2c(c1)nc(NCc1ccccc1)c1ccncc12", "effect on": "enzyme activity", "mode": "inhibitor", "method": "radiometric", "concentration": "1 µM", "quantity": "remaining activity", "result": "27%"}
{"SMILES": "Cc1c(C(=O)O)cc(-c2ccc(C3CCNCC3)cc2)c2ccc(-c3ccc(C(F)(F)F)cc3)cc12", "effect on": "binding", "method": "competition with immobilised ligand", "concentration": "1 µM", "quantity": "remaining binding", "result": "100%"}
{"SMILES": "O=C(O)c1ccc2c(c1)nc(Nc1ccc(F)c(Cl)c1)c1ccncc12", "effect on": "enzyme activity", "mode": "inhibitor", "method": "radiometric", "concentration": "1 µM", "quantity": "remaining activity", "result": "5%"}
{"SMILES": "Cc1ccc(Nc2nccc(N(C)c3ccc4c(C)n(C)nc4c3)n2)cc1S(N)(=O)=O", "effect on": "enzyme activity", "mode": "inhibitor", "concentration": "10 µM", "quantity": "inhibition", "result": "-3%"}
{"SMILES": "Cc1ccc(NC(=O)c2ccc(C)c(C(F)(F)F)c2)cc1C#Cc1nn(C2CCC(O)CC2)c2ncnc(N)c12 (stereo not shown)", "effect on": "cell-free assay", "concentration": "10 µM", "quantity": "remaining signal", "result": "107%"}
{"SMILES": "O=C(O)c1ccc2c(c1)nc(Nc1ccccc1)c1ncncc12", "effect on": "enzyme activity", "mode": "inhibitor", "method": "radiometric", "concentration": "1 µM", "quantity": "remaining activity", "result": "54%"}
{"SMILES": "CCCS(=O)(=O)Nc1ccc(F)c(C(=O)c2c[nH]c3ncc(-c4ccc(Cl)cc4)cc23)c1F", "effect on": "enzyme activity", "mode": "inhibitor", "concentration": "1 µM", "quantity": "inhibition", "result": "< 10%"}
{"SMILES": "O=C(O)[C@H]1[C@H](Cn2nnc3ccccc3c2=O)CC[C@@H]1C(=O)c1ccc(OCCC2CCOCC2)cc1", "effect on": "cell-free assay", "method": "competition with immobilised ligand", "concentration": "1 µM", "quantity": "remaining binding", "result": "93%"}
{"SMILES": "O=C1NC(=O)c2cc(Nc3ccc(F)cc3)c(Nc3ccc(F)cc3)cc21", "effect on": "cell-free assay", "concentration": "0.5 µM", "quantity": "remaining signal", "result": "89.1%"}
{"SMILES": "CCN(CC)CCNC(=O)c1c(C)[nH]c(/C=C2\\C(=O)Nc3ccc(F)cc32)c1C", "effect on": "enzyme activity", "mode": "inhibitor", "concentration": "0.3 µM", "quantity": "inhibition", "result": "-5%"}
{"SMILES": "Cc1cc(NC(=O)c2cccc(S(F)(F)(F)(F)F)c2)cc(-n2ccn3nc(-c4cccnc4)cc23)c1", "effect on": "cell-free assay", "method": "competition with immobilised ligand", "concentration": "1 µM", "quantity": "remaining binding", "result": "100%"}
{"SMILES": "O=C(O)c1ccc2c(c1)nc(Nc1cccc(F)c1)c1ccncc12", "effect on": "enzyme activity", "mode": "inhibitor", "method": "radiometric", "concentration": "1 µM", "quantity": "remaining activity", "result": "13%"}
{"SMILES": "CS(=O)(=O)CCNCc1ccc(-c2ccc3ncnc(Nc4ccc(OCc5cccc(F)c5)c(Cl)c4)c3c2)o1", "effect on": "cell-free assay", "concentration": "0.5 µM", "quantity": "remaining signal", "result": "102%"}
{"SMILES": "FC(F)(F)Oc1cccc(-c2cnc3ccc(-c4ccncc4)nn23)c1", "effect on": "enzyme activity", "mode": "inhibitor", "method": "radiometric", "concentration": "5 µM", "quantity": "activity vs control", "result": "46%"}
{"SMILES": "O=C(O)c1ccc2c(c1)nc(Nc1ccc(Cl)cc1)c1ncncc12", "effect on": "enzyme activity", "mode": "inhibitor", "method": "radiometric", "concentration": "1 µM", "quantity": "remaining activity", "result": "33%"}
{"SMILES": "CCCCN(CCCC)C(=O)CN1C[C@@H](c2cc(OC)c3c(c2)OCO3)[C@H](C(=O)O)[C@H]1CC(C)(C)CCC", "effect on": "cell-free assay", "method": "competition with immobilised ligand", "concentration": "1 µM", "quantity": "remaining binding", "result": "82.9%"}
{"SMILES": "O=C(O)c1ccc2c(c1)nc(Nc1cccc(F)c1)c1ncncc12", "effect on": "enzyme activity", "mode": "inhibitor", "method": "radiometric", "concentration": "1 µM", "quantity": "remaining activity", "result": "33%"}
{"SMILES": "Cc1nc(Cc2cccc(C(F)(F)F)c2)sc1-c1ccc(C(N)=O)nc1", "effect on": "cell-free assay", "method": "competition with immobilised ligand", "concentration": "1 µM", "quantity": "remaining binding", "result": "90%"}
{"SMILES": "O=C(O)c1ccc2c(c1)nc(Nc1ccccc1Cl)c1ncncc12", "effect on": "enzyme activity", "mode": "inhibitor", "method": "radiometric", "concentration": "1 µM", "quantity": "remaining activity", "result": "60%"}
{"SMILES": "O=C1Nc2ccc(Cl)cc2C1=Cc1cc(Cl)c(O)c(Cl)c1", "effect on": "cell-free assay", "concentration": "0.5 µM", "quantity": "remaining signal", "result": "94%"}
{"SMILES": "CNCc1ccccc1-c1csc([C@H](C)Nc2nc(C)nc3cc(OC)c(OC)cc23)c1", "effect on": "cell-free assay", "method": "competition with immobilised ligand", "concentration": "1 µM", "quantity": "remaining binding", "result": "96%"}
{"SMILES": "O=C(O)c1ccc2c(c1)nc(Nc1ccc(F)c(Cl)c1)c1ncncc12", "effect on": "enzyme activity", "mode": "inhibitor", "method": "radiometric", "concentration": "1 µM", "quantity": "remaining activity", "result": "41%"}
{"SMILES": "N#CCCc1ccc2c(c1)-c1[nH]c3ccc([N+](=O)[O-])cc3c1CC(=O)N2", "effect on": "cell-free assay", "concentration": "0.5 µM", "quantity": "remaining signal", "result": "46.8%"}
